The values below come from ChEMBL document CHEMBL3400092 (2015).

The source made the active and inactive calls. No cut-off for these calls is given here. Bounds are passed on as bounds.

Assay [1] relates to CL1-5. Put plainly: Reduction in total wild type EGFR levels in gefinitib-insensitive and 24 hrs serum starved human CL1-5 cells at 10 uM pre-incubated for 1 hr before EGF stimulation for 30 mins by Western blot method. The class given is functional. The procedure, abridged:
(§1)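 Cells in RPMI-1640 with 10% FBS were plated at 1×10^6 per 10-cm dish, cultured overnight, then kept serum-free for 24 h. They were pre-treated with 10 μM compound for 1 h, serum-free, then stimulated with EGF 20 ng/mL (20 min in methods, 30 min in legend). Whole-cell lysates, 40 μg/lane, were run on 10% SDS-PAGE, blotted to PVDF, probed for pan-EGFR and pEGFR (Tyr1068), and detected by ECL.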

Assay [2] concerns NCI-H1975. Put plainly: Reduction in total EGFR L858R and T790M mutant levels in gefinitib-resistant and 24 hrs serum starved human NCI-H1975 cells at 10 uM pre-incubated for 1 hr before EGF stimulation for 30 mins by Western blot method. The format is functional, cell-based. In outline: as §1
The subject of assay [3] is IEC-18. Put plainly: (§2) Cytoprotective activity against 40 uM gefitinib-induced cytotoxicity in rat IEC-18 cells assessed as restoration of cell viability at 5 uM incubated for 24 hrs by MTT assay. The class given is functional. The procedure, abridged:
(§3)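 IEC-18 rat intestinal epithelial cells, kept in DMEM with 10% FBS, were seeded at 5×10^3 cells/well and co-treated with compound and gefitinib for 24 h. Stocks were in DMSO, with final DMSO below 0.1%. MTT (0.5 mg/mL) was added for 1.5 h, then DMSO, and absorbance was read at 570 nm. Viability was expressed as proliferative index (%) relative to untreated cells (100%). Triplicate; Student t-test.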

The target in assay [4] is Epidermal growth factor receptor (Homo sapiens) (UniProt P00533). The note with it: CL1-5, at 10 µM.
Assay [5] concerns Epidermal growth factor receptor (Homo sapiens), P00533 [L858R,T790M]. The note with it: NCI-H1975, at 10 µM.
The nature of assay [6]: as §2. The format is functional. The procedure, abridged: as §3

Chain of Epidermal growth factor receptor (Homo sapiens), P00533 [L858R,T790M] (P00533 whole entry T790M/L858R, looked up): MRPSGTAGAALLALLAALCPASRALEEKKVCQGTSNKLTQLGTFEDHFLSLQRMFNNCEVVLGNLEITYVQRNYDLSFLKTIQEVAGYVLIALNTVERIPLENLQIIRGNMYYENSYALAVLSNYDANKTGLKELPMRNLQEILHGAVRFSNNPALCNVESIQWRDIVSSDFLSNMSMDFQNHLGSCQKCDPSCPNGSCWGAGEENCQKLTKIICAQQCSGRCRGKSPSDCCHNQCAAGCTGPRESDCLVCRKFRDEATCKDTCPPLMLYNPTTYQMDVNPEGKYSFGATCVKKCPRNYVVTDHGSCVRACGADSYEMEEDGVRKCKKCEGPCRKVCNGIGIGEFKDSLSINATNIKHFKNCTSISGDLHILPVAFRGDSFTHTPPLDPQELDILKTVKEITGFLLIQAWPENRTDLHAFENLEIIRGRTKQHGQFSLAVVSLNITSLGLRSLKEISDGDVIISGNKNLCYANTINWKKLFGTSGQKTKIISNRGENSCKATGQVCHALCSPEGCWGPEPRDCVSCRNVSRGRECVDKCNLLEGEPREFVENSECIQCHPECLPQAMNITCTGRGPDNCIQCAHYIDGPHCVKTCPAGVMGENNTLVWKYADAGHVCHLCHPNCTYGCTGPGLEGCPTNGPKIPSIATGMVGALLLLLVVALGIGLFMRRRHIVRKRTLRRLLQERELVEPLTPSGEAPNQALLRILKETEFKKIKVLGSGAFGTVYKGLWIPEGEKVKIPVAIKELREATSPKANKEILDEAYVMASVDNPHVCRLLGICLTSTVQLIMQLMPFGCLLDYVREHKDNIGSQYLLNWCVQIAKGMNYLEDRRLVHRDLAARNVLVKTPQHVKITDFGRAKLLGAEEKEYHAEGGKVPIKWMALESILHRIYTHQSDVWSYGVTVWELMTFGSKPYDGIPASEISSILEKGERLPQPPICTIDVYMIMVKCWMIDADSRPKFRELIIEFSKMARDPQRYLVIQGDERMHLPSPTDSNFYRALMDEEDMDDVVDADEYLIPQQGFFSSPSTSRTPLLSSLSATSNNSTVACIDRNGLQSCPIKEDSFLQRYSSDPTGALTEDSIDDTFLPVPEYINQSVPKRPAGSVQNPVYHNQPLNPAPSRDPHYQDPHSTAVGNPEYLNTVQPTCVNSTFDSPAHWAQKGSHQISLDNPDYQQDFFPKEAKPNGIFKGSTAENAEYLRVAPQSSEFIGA
Chain of Epidermal growth factor receptor (Homo sapiens) (P00533 whole entry): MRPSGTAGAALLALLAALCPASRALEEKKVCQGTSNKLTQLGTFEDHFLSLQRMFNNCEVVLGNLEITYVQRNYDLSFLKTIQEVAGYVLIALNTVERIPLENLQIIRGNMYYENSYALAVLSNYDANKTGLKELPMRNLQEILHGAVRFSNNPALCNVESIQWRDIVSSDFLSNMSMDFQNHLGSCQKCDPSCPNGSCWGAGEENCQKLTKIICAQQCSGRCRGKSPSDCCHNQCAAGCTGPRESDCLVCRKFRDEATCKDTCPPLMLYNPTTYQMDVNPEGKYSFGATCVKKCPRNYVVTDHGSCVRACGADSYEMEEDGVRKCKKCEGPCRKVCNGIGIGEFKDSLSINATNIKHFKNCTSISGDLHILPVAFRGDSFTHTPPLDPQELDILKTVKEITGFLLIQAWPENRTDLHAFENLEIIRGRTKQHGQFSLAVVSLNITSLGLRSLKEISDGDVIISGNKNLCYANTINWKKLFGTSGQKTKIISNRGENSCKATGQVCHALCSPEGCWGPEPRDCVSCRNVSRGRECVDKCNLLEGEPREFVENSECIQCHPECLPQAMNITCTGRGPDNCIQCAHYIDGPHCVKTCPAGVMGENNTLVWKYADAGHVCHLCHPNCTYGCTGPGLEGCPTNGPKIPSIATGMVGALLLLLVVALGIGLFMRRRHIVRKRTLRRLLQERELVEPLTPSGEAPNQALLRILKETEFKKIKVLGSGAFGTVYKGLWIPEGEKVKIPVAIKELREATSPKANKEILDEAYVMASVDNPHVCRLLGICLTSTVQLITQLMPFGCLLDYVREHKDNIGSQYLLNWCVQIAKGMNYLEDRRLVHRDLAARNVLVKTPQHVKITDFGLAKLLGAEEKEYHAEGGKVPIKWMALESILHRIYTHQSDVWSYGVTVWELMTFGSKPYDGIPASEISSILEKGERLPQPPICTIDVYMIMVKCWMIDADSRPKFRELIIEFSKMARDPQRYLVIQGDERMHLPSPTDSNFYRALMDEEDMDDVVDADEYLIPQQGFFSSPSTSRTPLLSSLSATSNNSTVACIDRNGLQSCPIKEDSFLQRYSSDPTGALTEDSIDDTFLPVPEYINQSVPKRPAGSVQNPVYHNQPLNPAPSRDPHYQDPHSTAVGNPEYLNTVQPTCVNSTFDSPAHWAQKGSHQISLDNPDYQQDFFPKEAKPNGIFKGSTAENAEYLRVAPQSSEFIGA

Take `COc1ccc(/C=C/C(=O)/C=C(O)/C=C/c2ccc(OC)c(OC)c2)cc1O`: the inhibition entry in assay [1], in assay [2], in assay [4] and in assay [5] was “Active” each time. Besides, the outcome in assay [3] was Active.

As for `COc1ccc(/C=C/C(=O)/C=C(O)/C=C/c2ccc(OC)c(OC)c2)cc1OC`, the inhibition entry in assay [1], in assay [2], in assay [4] and in assay [5] was “Active” throughout. In addition, the outcome in assay [3] was Active.

Take `COc1cc(/C=C/C(O)=C/C(=O)/C=C/c2ccc(OC)c(OC)c2)ccc1O`: the inhibition entry in assay [1], in assay [2], in assay [4] and in assay [5] was “Active” in each case. In addition, the outcome in assay [3] was Active.

As for `COc1cc(/C=C/C(=O)CC(=O)/C=C/c2ccc(O)c(OC)c2)ccc1O`, the inhibition entry in assay [1] and in assay [2] was “Active” each time. In addition, the result in assay [3] was Active.

For the molecule `O=C(/C=C(O)/C=C/c1ccc(O)c(O)c1)/C=C/c1ccc(O)c(O)c1`, the inhibition result in assay [1], in assay [4] and in assay [5] was “Active” in each case. Further, the inhibition entry in assay [2] was “inactive”. In addition, the Activity entry in assay [6] was “<=80%”.
